Experimental data: ChEMBL document CHEMBL1159125, “Novel 3-aminopyrazole inhibitors of MK-2 discovered by scaffold hopping strategy” (Bioorg Med Chem Lett, 2010)
The source made the active and inactive calls. No cut-off for these calls is given here.

Key:
[1] = biological target: Cyclin-dependent kinase 2 (Homo sapiens, UniProt P24941); assay: Inhibition of CDK2
[2] = biological target: Mitogen-activated protein kinase 8 (Homo sapiens, UniProt P45983); assay: Inhibition of JNK1
[3] = biological target: Mitogen-activated protein kinase 9 (Homo sapiens, UniProt P45984); assay: Inhibition of JNK2
Chain of Mitogen-activated protein kinase 9 (P45984 whole entry): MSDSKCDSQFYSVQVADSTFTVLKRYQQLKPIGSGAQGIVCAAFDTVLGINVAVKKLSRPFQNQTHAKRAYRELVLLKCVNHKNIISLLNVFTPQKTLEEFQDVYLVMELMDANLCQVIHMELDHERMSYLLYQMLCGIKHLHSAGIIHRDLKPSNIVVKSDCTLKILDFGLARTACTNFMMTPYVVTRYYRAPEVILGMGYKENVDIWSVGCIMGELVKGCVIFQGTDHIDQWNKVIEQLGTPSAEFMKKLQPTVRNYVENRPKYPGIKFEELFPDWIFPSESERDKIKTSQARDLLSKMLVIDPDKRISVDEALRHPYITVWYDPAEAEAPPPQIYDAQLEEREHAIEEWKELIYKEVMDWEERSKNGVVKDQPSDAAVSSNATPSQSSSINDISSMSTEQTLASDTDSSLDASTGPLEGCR

[4] = biological target: Mitogen-activated protein kinase 14 (Homo sapiens, UniProt Q16539); assay: Inhibition of p38alpha
Chain of Mitogen-activated protein kinase 14 (Q16539 whole entry): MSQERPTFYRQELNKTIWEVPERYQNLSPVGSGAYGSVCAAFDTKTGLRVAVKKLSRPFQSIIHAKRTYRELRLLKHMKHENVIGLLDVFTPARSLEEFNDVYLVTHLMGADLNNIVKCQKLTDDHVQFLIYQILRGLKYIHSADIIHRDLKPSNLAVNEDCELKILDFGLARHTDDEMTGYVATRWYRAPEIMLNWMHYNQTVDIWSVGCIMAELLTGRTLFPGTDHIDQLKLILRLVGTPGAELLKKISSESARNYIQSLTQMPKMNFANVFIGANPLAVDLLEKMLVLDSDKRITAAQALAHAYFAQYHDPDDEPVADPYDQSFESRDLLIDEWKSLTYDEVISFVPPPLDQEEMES

[5] = tested on: THP-1; assay: Cytotoxicity against human THP1 cells; type: cell-based
[6] = tested on: Mus musculus; assay: Antiinflammatory activity in OF1 mouse assessed as inhibition of LPS-induced TNFalpha release at 100 mg/kg, po administered 1 hr prior to LPS challenge; type: functional
How it was run: (§1)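 Female OF1 mice, 8 weeks old, given compound orally; LPS (20 mg/kg) injected 1 h later. Blood withdrawn 1 h after LPS. Plasma mouse TNFα measured by ELISA; inhibition reported as percent.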

[7] = tested on: Mus musculus; assay: Antiinflammatory activity in OF1 mouse assessed as inhibition of LPS-induced TNFalpha release at 30 mg/kg, po administered 1 hr prior to LPS challenge measured by ELISA; type: functional, organism-based; parameters: dose 30 mg/kg; how it was run: as §1
[8] = Aqueous solubility at pH 1 to 6.8; type: physicochemical; conditions: aqueous medium
[9] = tested on: Mus musculus; assay: Antiinflammatory activity in po dosed OF1 mouse assessed as inhibition of LPS-induced TNFalpha release administered 1 hr prior to LPS challenge measured by ELISA; type: functional; how it was run: as §1
[10] = tested on: Mus musculus; assay: Antiinflammatory activity in po dosed OF1 mouse assessed as inhibition of LPS-induced TNFalpha release administered 4 hr prior to LPS challenge measured by ELISA; type: functional; parameters: scale not given: the % may be the effect or the level left
[11] = tested on: Mus musculus; assay: Antiinflammatory activity in po dosed OF1 mouse assessed as inhibition of LPS-induced TNFalpha release administered 6 hr prior to LPS challenge measured by ELISA; type: functional; parameters: scale not given: the % may be the effect or the level left
[12] = Drug level in OF1 mouse blood at 100 mg/kg, po after 1 hr; type: ADME, organism-based, OF; parameters: dose 100 mg/kg, route oral; conditions: read-out: Drug uptake
How it was run: (§2)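 Female OF1 mice, 8 weeks old, dosed orally, then LPS (20 mg/kg) injected 1 h later. Blood taken 1 h after LPS, and compound blood levels quantified by LC–MS/MS.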

[13] = Drug level in po dosed OF1 mouse blood after 1 hr; type: ADME, organism-based, OF; conditions: read-out: Drug uptake; how it was run: as §2
[14] = Drug level in po dosed OF1 mouse blood after 4 hr; type: ADME, organism-based, OF; conditions: read-out: Drug uptake
[15] = Drug level in po dosed OF1 mouse blood after 6 hr; type: ADME, organism-based, OF; conditions: read-out: Drug uptake
[16] = Drug level in OF1 mouse blood at 30 mg/kg, po after 1 hr; type: ADME, organism-based, OF; parameters: dose 30 mg/kg, route oral; conditions: read-out: Drug uptake; how it was run: as §2
[17] = Permeability from apical to basolateral side in human Caco-2 cells; type: ADME, cell-based

Chain of Mitogen-activated protein kinase 8 (P45983 whole entry): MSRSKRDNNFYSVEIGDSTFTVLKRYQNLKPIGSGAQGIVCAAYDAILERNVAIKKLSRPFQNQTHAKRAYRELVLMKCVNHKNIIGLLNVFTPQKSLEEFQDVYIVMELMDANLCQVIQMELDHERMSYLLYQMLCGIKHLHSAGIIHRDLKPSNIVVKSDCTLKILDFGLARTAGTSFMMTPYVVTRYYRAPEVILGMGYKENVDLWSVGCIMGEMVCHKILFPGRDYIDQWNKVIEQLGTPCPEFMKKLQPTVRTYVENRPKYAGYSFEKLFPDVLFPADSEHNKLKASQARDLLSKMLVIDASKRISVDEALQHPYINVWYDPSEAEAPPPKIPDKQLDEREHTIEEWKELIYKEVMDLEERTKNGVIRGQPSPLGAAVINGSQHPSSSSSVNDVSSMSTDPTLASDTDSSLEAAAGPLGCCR

Nc1nn(-c2cccc(-c3ccc4cc[nH]c4c3)c2)cc1-c1ccc2c(c1)CCNC2=O
IC50 [1]: > 10 µM | IC50 [2]: > 10 µM | IC50 [3]: > 10 µM | IC50 [4]: > 10 µM | IC50 [5]: > 20 µM | inhibition in vivo at 100 mg/kg [6]: 68% | Activity [7]: inactive | solubility [8]: < 2 µg/mL | inhibition (INH) [9]: 66% | Activity [10]: 23% | Activity [11]: 67% | concentration at 1 h [12]: 17.4 µM | concentration at 1 h [13]: 14.1 µM | concentration at 4 h [14]: 6.8 µM | concentration at 6 h [15]: 25.8 µM | concentration at 1 h [16]: 1.7 µM

COc1ccc(-n2cc(-c3ccc4c(c3)C(=O)NCC4)c(N)n2)cc1
Papp A→B [17]: 48.3 ×10⁻⁶ cm/s
